We go through five molecules from ChEMBL document CHEMBL1148140, “Isolation of streptonigrin and its novel derivative from Micromonospora as inducing agents of p53-dependent cell apoptosis” (J Nat Prod, 2002).

In general, IC50 refers to the concentration that inhibits the measured activity by half. The low end stands for greater potency, the high end for weaker potency.

Assay [1] has as its system SH-SY5Y. Put plainly: Cytotoxicity against human wild type SH-SY5Y cells upto 100 uM. It is filed as functional, cell-based. The procedure, abridged: (§1)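 Viability by MTS tetrazolium reduction. Neuroblastoma SH-SY5Y and SH-SY5Y-5.6 lines (HA-tagged 91-aa mini p53) were seeded the day before at 10⁵ cells/mL in RPMI with hygromycin 0.1 mg/mL. Exposure was 24 h; MTS was added at hour 20 (final 0.04 mg/well) for 4 h at 37 °C. Dose-response was run on reproducible hits.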

In assay [2] the test system is SH-SY5Y. Briefly: Cytotoxicity against human SH-SY5Y cells overexpressing dominant negative mutant of p53 upto 100 uM. It is filed as functional, cell-based. The procedure, abridged: as §1
Assay [3] concerns SH-SY5Y. Briefly: Induction of apoptosis in human SH-SY5Y cells assessed as DNA ladder activity. It is filed as functional, cell-based.
Assay [4] deals with SH-SY5Y. Briefly: Cytotoxicity against human SH-SY5Y cells overexpressing dominant negative mutant of p53. Format: functional, cell-based. In outline:
as §1

Assay [5] has as its system SH-SY5Y. Briefly: Selectivity ratio of IC50 for human SH-SY5Y cells overexpressing dominant negative mutant of p53 to IC50 for human wild type SH-SY5Y cells. It is filed as functional.
Assay [6] concerns SH-SY5Y. Put plainly: Cytotoxicity against human wild type SH-SY5Y cells. It is filed as functional, cell-based. In outline:
as §1

Assay [7] concerns SH-SY5Y. Briefly: Induction of apoptosis in human SH-SY5Y cells assessed as nuclear accumulation of p53. Format: functional, cell-based.

Active and inactive are the calls of the source. No cut-off for these calls is given here.

On to `CC(C)/C=c1\c(=O)[nH]/c(=C\c2ccccc2)c(=O)n1C`, for which the outcome with SH-SY5Y [1] and in the assay on SH-SY5Y [2] was inactive.
As for `COC1=C(N)C(=O)c2nc(-c3nc(C(=O)O)c(C)c(-c4ccc(OC)c(OC)c4O)c3N)ccc2C1=O` [STREPTONIGRIN], the outcome with SH-SY5Y [3] and with SH-SY5Y [7] was Active. The half-maximal inhibitory concentration (IC50) in the assay with SH-SY5Y [4] was 4.6 µM; with SH-SY5Y [6] it was 0.05 µM. The “Ratio IC50” value with SH-SY5Y [5] was determined as 92.
For `CC(C)/C=c1\[nH]c(=O)/c(=C/c2ccccc2)[nH]c1=O`, the outcome in the assay with SH-SY5Y [1] and in the assay with SH-SY5Y [2] was inactive.
On to `C[C@H]1CNCCN1S(=O)(=O)c1cccc2cnccc12`, for which the figures for the concentration for half-maximal inhibition (IC50) with SH-SY5Y [4] and in the assay with SH-SY5Y [6] were 80 µM and 40 µM, respectively.
For `COC1=C(NC(C)C(C)=O)C(=O)c2nc(-c3nc(C(=O)O)c(C)c(-c4ccc(OC)c(OC)c4O)c3N)ccc2C1=O` (stereo not drawn), in that order: 75 µM and 0.9 µM.
